# Screens: PubChem BioAssay, Sanford-Burnham Center for Chemical Genomics
# A selection: hits, their analogues and other compounds. The true share with any hit is near 0.77%.
# hIAP block – human IAP inhibition; purified IAP, CDP-Star luminescence, 30 min; inhibition, % at 10 µM; 0.12% of 330,000 active; AID 2544;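 active means inhibition reaching a set limit with compound at 10 µM in the primary screen, cut at about 35% in these data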;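 further: plate controls were DMSO wells with enzyme for no effect and no-enzyme buffer wells for full effect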
# Target sequence (P09923 whole entry, looked up): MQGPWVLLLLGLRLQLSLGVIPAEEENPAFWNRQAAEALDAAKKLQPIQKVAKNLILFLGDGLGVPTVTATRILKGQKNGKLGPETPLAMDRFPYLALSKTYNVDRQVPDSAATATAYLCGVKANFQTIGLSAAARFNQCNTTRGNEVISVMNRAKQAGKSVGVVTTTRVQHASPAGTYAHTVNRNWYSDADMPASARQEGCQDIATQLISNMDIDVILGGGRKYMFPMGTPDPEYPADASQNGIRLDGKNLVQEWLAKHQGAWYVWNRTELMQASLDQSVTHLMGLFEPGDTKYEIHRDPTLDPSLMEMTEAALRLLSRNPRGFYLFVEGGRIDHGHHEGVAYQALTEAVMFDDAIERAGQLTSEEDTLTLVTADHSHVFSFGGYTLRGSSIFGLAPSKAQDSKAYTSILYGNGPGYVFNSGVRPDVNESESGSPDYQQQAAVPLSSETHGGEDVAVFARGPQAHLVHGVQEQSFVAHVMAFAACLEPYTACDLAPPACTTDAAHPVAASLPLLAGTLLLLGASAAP
# bIAP inhibitor – intestinal alkaline phosphatase (bovine) inhibition; purified bovine IAP, CDP-star luminescence, 30 min; inhibition, % at 20 µM; 190,000 tested, under 10 active; AID 1019;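 active means over 50% inhibition of intestinal alkaline phosphatase at 20 µM in the single-dose screen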
#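 Assay system – bovine IAP enzyme · Quantity – bovine IAP at 1/65,000,000 final dilution · Detection – CDP-star luminescence signal · Times – 30 min reaction at room temperature · Also added – CDP-star substrate at 30 µM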
# mIAP inh – blocks mouse intestinal alkaline phosphatase; purified mouse IAP, CDP-Star luminescence, 30 min; inhibition, % at 10 µM; 0.2% of 330,000 active;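 active means inhibition of at least 40% at 10 µM in the primary screen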;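 further: plate controls were DMSO with enzyme for no effect and no enzyme wells for full effect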
# mIAP activ – mouse IAP activation. muIAP, CDP-Star luminescence, 30 min; hits give high values; 1 = vehicle-only enzyme signal, 0 = enzyme-free wells. activation factor at 10 µM. 0.24% of 330,000 active;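 active means activation factor of at least 2 at 20 µM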
#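 also added = chemiluminescent substrate CDP-Star | test system = mouse IAP enzyme | signal = chemiluminescence readout | compound = DMSO-dissolved test compounds | incubation = 30 min at room temperature | benchmarks = DMSO wells, no-enzyme wells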
# hIAP activ – human IAP activation. P09923. purified human IAP, CDP-Star luminescence, 30 min; hits give high values; 1 = vehicle-only enzyme, 0 = enzyme-free background. activation factor at 10 µM. 0.16% of 330,000 active. AID 2524;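 active means activation factor of the enzyme at least 2-fold when tested at 20 µM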
# bIAP activator – intestinal alkaline phosphatase (bovine) activation. activation factor at 20 µM. 0.17% of 200,000 active. purified bovine IAP, CDP-star luminescence, 30 min; hits give high values; fold of DMSO-control signal, blank-subtracted;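 active means activation factor of 2 or more at 20 µM, a signal rise over negative controls twice the positive control's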
# hIAP act conf – human IAP activation confirmation | shares compounds with hIAP activ | purified IAP, CDP-Star luminescence, 30 min; hits give low values | activation (%Activity, negative = activation), % at 8.3 µM | 10% of 880 active;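 active means at least twofold enzyme activation in any of six single-dose repeats, which the averaged readout prints as negative percent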
# Starred values were filed as active, the others as inactive; . = no result shown.
SMILES,hIAP block,bIAP inhibitor,mIAP inh,mIAP activ,hIAP activ,bIAP activator,hIAP act conf
Cc1cccc(OCC(=O)Nc2cccc(O)c2)c1,-117,12,-7,1.1,2.2*,0.9,-25
Cc1ccc2nc(Cc3ccc(N)cc3)[nH]c2c1,-13,-11,-16,1.2,1.1,1.1,.
O=C1/C(=C\c2ccc(O)c(O)c2)SC(=S)N1Cc1ccccc1,55*,.,33,0.67,0.45,.,-89
COc1ccc(S(=O)(=O)N(C)C[C@H]2Oc3ccc(NC(=O)Cc4ccccc4)cc3C(=O)N([C@H](C)CO)C[C@@H]2C)cc1,-1,.,-28,1.3,1,.,.
Cc1ccccc1/C=N/n1c(-c2cc(-c3ccccc3)n[nH]2)n[nH]c1=S,-104,.,-1,1,2*,.,-3
Cc1ccc(-c2[nH]ncc2C(=O)c2cccc(F)c2)c(O)c1,-105,.,4,0.96,2*,.,6
COc1ccc(C(C)NC(=S)NC2CCCC2)cc1OC (stereo not drawn),-4,10,-10,1.1,1,0.9,.
COC(=O)c1ccc(CNC(=O)c2ccc(S(=O)(=O)N(C)c3ccccc3OC)cc2)cc1,2,.,-1,1,0.98,.,.
CC(C)CCNC(=O)C1CCN(C(=O)N(C)C)CC1,47*,11,-5,1,0.53,0.9,88
COc1ccc(CCN(C)C(=O)c2c(C)nn(-c3ccccc3)c2C)cc1OC,-25,.,-3,1,1.3,.,.
Cc1cc(OCC(=O)NNC(=O)c2cnccn2)cc(C)c1Cl,-106,.,7,0.93,2.1*,.,-55
O=C(Nc1cccc(C(F)(F)F)c1)c1cccnc1N1CCN(c2ccccc2)CC1,17,9,3,0.97,0.83,0.9,.
COc1ccccc1NC(=O)NNC(=O)c1cc2ccccc2cc1O,-101,.,11,0.89,2*,.,-55
CN(c1cccc(NC(=O)CN(c2ccc(Cl)c(Cl)c2)S(=O)(=O)c2ccccc2)c1)S(C)(=O)=O,7,-2,-53,1.5,0.93,1,.
CCCCNC(=O)N(O)C1N(/N=C/c2cccs2)C(=S)SC1(C)C (stereo not drawn),36*,.,0,1,0.64,.,-2
Cn1nc(C(=O)NNC(=O)c2ccc(Cl)c(S(N)(=O)=O)c2)c2ccccc2c1=O,-105,.,33,0.67,2.1*,.,2
Nc1nonc1-n1nnc(C(=O)N/N=C/c2cc(Cl)ccc2O)c1CN1CCCCCC1,-41,.,17,0.83,1.4,.,.
O=C(c1cnccn1)N1CCc2ccccc2C1,-10,9,-8,1.1,1.1,0.9,.
Cn1c(=O)c2c(n(Cc3ccccc3)c1=O)NC(=O)C2CC(=O)NCc1cccc(Cl)c1 (stereo not drawn),-6,-7,11,0.89,1.1,1.1,.
Cc1ccc(-n2ncc3c(NNC(=O)c4ccco4)ncnc32)cc1C,-148,.,6,0.94,2.5*,.,41
CCOC(=O)Cc1csc(NC(=O)CN2C(=O)c3ccccc3S2(=O)=O)n1,-107,-35,8,0.92,2.1*,1.4,7
CCC1(C)Cc2sc3c(=O)[nH]c(=S)[nH]c3c2CO1 (stereo not drawn),-6,12,1,0.99,1.1,0.9,.
COc1ccc(S(=O)(=O)N(C)C[C@@H]2Oc3c(NS(=O)(=O)c4cn(C)cn4)cccc3C(=O)N([C@@H](C)CO)C[C@@H]2C)cc1,0,.,2,0.98,1,.,.
COc1cccc(N2CC(O)=C(c3nc4ccccc4c(=O)[nH]3)C2=N)c1,-112,1,9,0.91,2.1*,1,-55
CCC(C)c1ccccc1NC(=O)COC(=O)C1=NN(c2ccccc2)C(=O)CC1 (stereo not drawn),5,.,-15,1.2,0.95,.,.
SMILES,hIAP block,bIAP inhibitor,mIAP inh,mIAP activ,hIAP activ,bIAP activator,hIAP act conf
CN(C)S(=O)(=O)c1cccc(NC(=O)c2ccc(-n3cncn3)c([N+](=O)[O-])c2)c1,0,.,4,0.96,0.99,.,.
Cc1ccc(NCc2ccc([N+](=O)[O-])s2)cc1,37*,.,6,0.94,0.63,.,26
CC1=NN(c2ccccc2)C(=O)/C1=C/N(C)C,7,.,-6,1.1,0.93,.,.
COc1cccc(CNC(=O)CCC2CCCN(C(=O)c3cc(C)on3)C2)c1 (stereo not drawn),-5,-1,-14,1.1,1.1,1,.
COc1cc(/C=C2\Oc3cc(O)ccc3C2=O)ccc1O,46*,.,20,0.8,0.55,.,10
c1ccc(-c2cc3c(ccc4nonc43)nn2)cc1,-19,4,-4,1,1.2,1,.
O=C(O)C1C2CCC(O2)C1C(=O)Nc1cnn(Cc2ccccc2)c1 (stereo not drawn),6,2,-1,1,0.94,1,.
COC(=O)N=Nc1c(O)[nH]c2ccc(Br)cc12,44*,.,9,0.91,0.56,.,-37
C[n+]1c(/C=C/c2ccc(O)cc2)ccc2ccccc21,44*,.,28,0.72,0.56,.,4
O=C(Cc1coc2ccc3ccccc3c12)NCc1ccccc1,-103,21,-7,1.1,2*,0.8,59
Nc1nc(-c2ccco2)cs1,15,30,31,0.69,0.85,0.7,.
COc1ccc(/C=C/CN2CCC(n3nccc3NC(=O)C3CCCC3)CC2)cc1,-109,.,-45,1.5,2.1*,.,6
N#CC1(NC(=O)CSc2n[nH]c(-c3ccccc3)n2)CCCCC1,1,.,-4,1,0.99,.,.
CNc1ccc(S(=O)(=O)NCC(=O)NCCCc2ccccc2)cc1[N+](=O)[O-],35*,.,-9,1.1,0.65,.,5
CC(=O)Nc1ccc(S(=O)(=O)N2CCN(S(=O)(=O)N3CCOCC3)CC2)cc1,-15,.,-11,1.1,1.1,.,.
Cc1ccc(C(=O)NNC(=O)c2ccc(NC(=O)C(C)(C)C)cc2)cc1,10,.,6,0.94,0.9,.,.
Cc1ccc(N(CC(O)CN2C(=O)NC(C)(C)C2=O)S(=O)(=O)c2ccc(C)cc2)cc1 (stereo not drawn),7,.,-4,1,0.93,.,.
COc1ccc(NC(=O)c2cc(-c3cc(Cl)ccc3O)n[nH]2)c(OC)c1,-36,.,2,0.98,1.4,.,.
CN1C(=O)/C(=C\c2cc(N=Nc3ccccc3)ccc2O)SC1=S,38*,27,26,0.74,0.62,0.7,3
CCOC(=O)c1cc(-c2ccccc2)n(CC(=O)Nc2ccc(OCC)cc2)c1C,2,17,-34,1.3,0.98,0.8,.
O=C(COC(=O)C1CCC1)NCCc1ccc(Cl)cc1Cl,10,.,3,0.97,0.9,.,.
CC(Sc1ccc(Cl)cc1)C(=O)NNC(=O)c1ccccc1O (stereo not drawn),-148,.,18,0.82,2.5*,.,-20
CC(=O)N1CCOc2ccc(S(=O)(=O)N3CCN(c4cc(C)ccc4C)CC3)cc21,-12,.,1,0.99,1.1,.,.
CN(C)c1ccc(N=Nc2cccc3ccoc23)cc1,36*,.,28,0.72,0.64,.,-35
